Experimental data of several laboratories.
Lines come from different studies, so protocols differ.
Target: Phosphatidylinositol 4-phosphate 3-kinase C2 domain-containing subunit beta (PIK3C2B, Homo sapiens, UniProt O00750)

SMILES | read-out | method | tested at | remaining binding [%]
COc1cnc(Nc2cccc(S(N)(=O)=O)c2)nc1N1CCN(c2ccccc2)CC1 | binding | competition with immobilised ligand | 1 µM | 100
N[C@@H]1CCN(c2nccc(-c3cnn4ncccc34)n2)C1 | binding | – | 1 µM | 100
COc1ccc2c(O[C@@H]3C[C@H]4C(=O)N[C@]5(C(=O)O)CC5/C=C\CCCCC[C@H](NC(=O)OC5CCCC5)C(=O)N4C3)cc(-c3csc(NC(=O)C(C)C)n3)nc2c1C (stereo partly drawn) | cell-free assay | competition with immobilised ligand | 1 µM | 82
c1cnn2ncc(-c3ccnc(N4CCC45COC5)n3)c2c1 | binding | – | 1 µM | 82
O=C(Nc1cccnn1)N1CCC(=Cc2cccc(Oc3ccc(C(F)(F)F)cn3)c2)CC1 | cell-free assay | competition with immobilised ligand | 1 µM | 91
Cc1nc(NC(=O)N2CCC[C@H]2C(N)=O)sc1-c1ccnc(C(C)(C)C(F)(F)F)c1 | binding | competition with immobilised ligand | 10 µM | 4
CN(c1nccc(-c2cnn3ncccc23)n1)C1CC1 | binding | – | 1 µM | 100
N#Cc1ccccc1CSc1nnc2c(n1)[nH]c1ccccc12 | binding | competition with immobilised ligand | 10 µM | 95
CCS(=O)(=O)c1cc2cc(C[C@@](O)(CC(C)(C)c3ccc(F)cc3C(N)=O)C(F)(F)F)[nH]c2cn1 | cell-free assay | competition with immobilised ligand | 1 µM | 86
c1cncc(-c2cccc(Nc3nccc(NC4CCCCC4)n3)c2)c1 | binding | competition with immobilised ligand | 10 µM | 81
FC(F)(F)Oc1cccc(-c2cnc3ccc(-c4ccncc4)nn23)c1 | cell-free assay | competition with immobilised ligand | 5 µM | 54
O=C(c1ccc(Nc2ncc(Cl)c(-c3cc4ccccc4s3)n2)cc1)N1CCC(N2CCCC2)CC1 | binding | competition with immobilised ligand | 1 µM | 100
CN(CCCC(F)(F)F)c1nccc(-c2cnn3ncccc23)n1 | binding | – | 1 µM | 100
C[C@@H](c1ccc(-n2cnc3c(N)ncnc32)cc1)N1CCc2nn(C)c(Cc3ccccc3)c2C1=O | binding | competition with immobilised ligand | 0.1 µM | 87
C[C@@H]1CN(c2cc(-c3nn(C)c4ccc(OC5(C)CC5)cc34)ncn2)C[C@H](C)O1 | cell-free assay | competition with immobilised ligand | 1 µM | 70
CN(C)c1nccc(-c2cnc3ncccn23)n1 | binding | – | 1 µM | 57
O=C(N[C@H]1CCCCC/C=C\C2C[C@@]2(C(=O)O)NC(=O)[C@@H]2C[C@@H](Oc3ccncc3)CN2C1=O)OC1CCCC1 (stereo partly drawn) | binding | competition with immobilised ligand | 1 µM | 84
CN(C)c1nccc(-c2cnn3ncccc23)n1 | binding | – | 1 µM | 100
O=C(c1ccc(Nc2nccc(-c3cc4ccccc4s3)n2)cc1)N1CCC(N2CCCC2)CC1 | binding | competition with immobilised ligand | 1 µM | 99
Nc1cnc(N2CCc3cc(S(=O)(=O)Nc4c(F)cc(Cl)cc4F)cc(N4CCCC4=O)c32)nc1 | cell-free assay | competition with immobilised ligand | 1 µM | 83
O=C(c1ccc(Nc2ncc(Cl)c(-c3ccc(Cl)s3)n2)cc1)N1CCC(N2CCCC2)CC1 | binding | competition with immobilised ligand | 1 µM | 98
CN(c1ccnc(CNc2nc(Nc3ccc4c(c3)CC(=O)N4)ncc2C(F)(F)F)n1)S(C)(=O)=O | cell-free assay | competition with immobilised ligand | 1 µM | 79
COc1ccnn2ncc(-c3ccnc(N(C)C)n3)c12 | binding | – | 1 µM | 100
O=C(NCC1CCOCC1)c1n[nH]cc1NC(=O)c1c(F)cccc1F | binding | competition with immobilised ligand | 1 µM | 100
